Measurements from ChEMBL document CHEMBL1821640, “Novel 1,2,3-triazole derivatives for use against Mycobacterium tuberculosis H37Rv (ATCC 27294) strain” (J Med Chem, 2011).
Values after ≈ are worked out from the molar mass of the structure shown.

Key:
[1] = tested on: Mycobacterium tuberculosis; assay: Antimicrobial activity against Mycobacterium tuberculosis H37Rv ATCC 27294 after 5 days by Microplate Alamar blue assay; assay type: functional; details: H37Rv ATCC 27294, 120 h
How it was run: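 M. tuberculosis H37Rv grown 24 h at 37 °C, 150 rpm, in Middlebrook 7H9 + 10% OADC, washed, set to 0.1 McFarland and diluted 1:25. Two-fold dilutions in 7H9, final […], 5 days at 37 °C. Resazurin (Alamar Blue)/10% Tween 80 added for 24 h. MIC is the lowest concentration preventing a blue-to-pink change. Triplicates averaged.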

[2] = Cytotoxicity against african green monkey BGMK cells after 24 hrs by MTT assay; assay type: cell-based; details: chlorocebus aethiops, read-out: MLD50
[3] = Selectivity index, ratio of MDL50 for human HepG2 cells to MIC for Mycobacterium tuberculosis H37Rv ATCC 27294; assay type: functional
[4] = Cytotoxicity against human HepG2 cells after 24 hrs by MTT assay; assay type: cell-based; details: read-out: MLD50
How it was run: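 HepG2 cells kept in RPMI 1640 with 10% heat-inactivated FCS and gentamicin at 37 °C under 5% CO2. Seeded at 5 × 10^3 cells/well and allowed to adhere for 18 h. Exposed to compound at 200–25 μg/mL for 24 h, then MTT (5 mg/mL solution) for 3 h. Absorbance is taken as % of untreated control after background subtraction, and MLD50 is derived.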

[5] = Selectivity index, ratio of MDL50 for african green monkey BGM cells to MIC for Mycobacterium tuberculosis H37Rv ATCC 27294; assay type: functional

| SMILES | MIC [1] | CC50 at 24 h [2] [µg/mL] | Ratio [3] | CC50 at 24 h [4] [µg/mL] | Ratio [5] |
| --- | --- | --- | --- | --- | --- |
| COc1cccc(-n2cc(C=O)nn2)c1 | 123 µM |  |  |  |  |
| C=Cc1cn(-c2ccccc2)nn1 | > 100 µg/mL |  |  |  |  |
| C=Cc1cn(-c2ccc(Cl)c(Cl)c2)nn1 | > 100 µg/mL |  |  |  |  |
| OCc1cn(-c2ccc(Br)cc2)nn1 | > 100 µg/mL |  |  |  |  |
| FC(F)c1cn(-c2cccc(Cl)c2)nn1 | > 100 µg/mL |  |  |  |  |
| Cc1ccccc1-n1cc(/C=N/NC(=O)c2ccncc2)nn1 | 8.1 µM | > 1000 | 126 | 314 (≈ 1030 µM) | 400 |
| OCc1cn(-c2cccc(Cl)c2)nn1 | > 100 µg/mL |  |  |  |  |
| OCc1cn(-c2ccccc2Cl)nn1 | > 100 µg/mL |  |  |  |  |
| COC(=O)c1cn(-c2cc(Cl)cc(Cl)c2)nn1 | > 100 µg/mL |  |  |  |  |
| FCc1cn(-c2cccc(Cl)c2)nn1 | 472 µM |  |  |  |  |
| O=C(N/N=C/c1cn(-c2ccc([N+](=O)[O-])cc2)nn1)c1ccncc1 | 1.8 µM | > 1000 | >1612 | > 1000 | >1612 |
| C=Cc1cn(-c2ccc(OC)cc2)nn1 | 244 µM |  |  |  |  |
| N#Cc1cccc(-n2cc(C(F)F)nn2)c1 | 114 µM |  |  |  |  |
| COc1ccc(-n2cc(/C=N/NC(=O)c3ccncc3)nn2)cc1 | 7.7 µM | > 1000 | >400 | > 1000 | >400 |
| O=C(N/N=C/c1cn(-c2cc(Cl)ccc2Cl)nn1)c1ccncc1 | 3.4 µM | > 1000 | >800 | > 1000 | >800 |
| C=Cc1cn(-c2cc(Cl)ccc2Cl)nn1 | 13 µM | > 1000 | >321 | > 1000 | >321 |
| COc1ccccc1-n1cc(/C=N/NC(=O)c2ccncc2)nn1 | 1.9 µM | > 1000 | >1612 | > 1000 | >1612 |
| COc1cccc(-n2cc(/C=N/NC(=O)c3ccncc3)nn2)c1 | 3.8 µM | > 1000 |  |  | >800 |
| Nc1nnc(-c2cccc(-n3cc(CO)nn3)c2)s1 | > 100 µg/mL |  |  |  |  |
| Cc1ccc(-n2cc(C=O)nn2)cc1 | 66.7 µM |  |  |  |  |
| O=Cc1cn(-c2ccccc2Cl)nn1 | 241 µM |  |  |  |  |
| Cc1cccc(-n2cc(C=O)nn2)c1 | 134 µM |  |  |  |  |
| O=C(N/N=C/c1cn(-c2ccccc2)nn1)c1ccncc1 | 8.5 µM | > 1000 | >400 | > 1000 | >400 |

| SMILES | MIC [1] | CC50 at 24 h [2] [µg/mL] | Ratio [3] | CC50 at 24 h [4] [µg/mL] | Ratio [5] |
| --- | --- | --- | --- | --- | --- |
| N#Cc1ccc(-n2cc(CO)nn2)cc1 | > 100 µg/mL |  |  |  |  |
| FCc1cn(-c2ccc(Cl)cc2)nn1 | 472 µM |  |  |  |  |
| COc1cccc(-n2cc(CO)nn2)c1 | > 100 µg/mL |  |  |  |  |
| COc1ccccc1-n1cc(C=O)nn1 | 246 µM |  |  |  |  |
| O=Cc1cn(-c2cccc(Cl)c2)nn1 | 121 µM |  |  |  |  |
| Cc1cccc(-n2cc(/C=N/NC(=O)c3ccncc3)nn2)c1 | 2 µM | 262 (≈ 855 µM) | 200 | 124 (≈ 405 µM) | 422 |
| O=Cc1cn(-c2ccccc2)nn1 | 144 µM |  |  |  |  |
| OCc1cn(-c2ccc(F)cc2)nn1 | > 100 µg/mL |  |  |  |  |
| OCc1cn(-c2ccc(Cl)c(Cl)c2)nn1 | > 100 µg/mL |  |  |  |  |
| Nc1nnc(-c2cccc(-n3cc(C(F)F)nn3)c2)s1 | 340 µM |  |  |  |  |
| OCc1cn(-c2cc(Cl)cc(Cl)c2)nn1 | > 100 µg/mL |  |  |  |  |
| O=C(N/N=C/c1cn(-c2cccc(Cl)c2)nn1)c1ccncc1 | 1.8 µM | > 1000 | >1612 | > 1000 | >1612 |
| CO[C@H]1/C=C/O[C@@]2(C)Oc3c(C)c(O)c4c(O)c(c(/C=N/N5CCN(C)CC5)c(O)c4c3C2=O)NC(=O)/C(C)=C\C=C\[C@H](C)[C@H](O)[C@@H](C)[C@@H](O)[C@@H](C)[C@H](OC(C)=O)[C@@H]1C [RIFAMPIN] | 1.21 µM |  |  |  |  |
| Cc1ccccc1-n1cc(CO)nn1 | > 100 µg/mL |  |  |  |  |
| Cc1cccc(-n2cc(CO)nn2)c1 | > 100 µg/mL |  |  |  |  |
| N#Cc1cccc(-n2cc(CF)nn2)c1 | > 100 µg/mL |  |  |  |  |
| C=Cc1cn(-c2ccc([N+](=O)[O-])cc2)nn1 | > 100 µg/mL |  |  |  |  |
| O=Cc1cn(-c2cc(Cl)ccc2Cl)nn1 | > 100 µg/mL |  |  |  |  |
| N#Cc1ccc(-n2cc(CF)nn2)cc1 | > 100 µg/mL |  |  |  |  |
| FC(F)(F)c1cn(-c2cc(Cl)cc(Cl)c2)nn1 | 177 µM |  |  |  |  |
| COc1ccc(-n2cc(CO)nn2)cc1 | > 100 µg/mL |  |  |  |  |
| FCc1cn(-c2ccc(Br)cc2)nn1 | 390 µM |  |  |  |  |
| Cc1ccccc1-n1cc(C=O)nn1 | 267 µM |  |  |  |  |

| SMILES | MIC [1] | CC50 at 24 h [2] [µg/mL] | Ratio [3] | CC50 at 24 h [4] [µg/mL] | Ratio [5] |
| --- | --- | --- | --- | --- | --- |
| Cc1ccc(-n2cc(CO)nn2)cc1 | > 100 µg/mL |  |  |  |  |
| COc1ccccc1-n1cc(CO)nn1 | > 100 µg/mL |  |  |  |  |
| O=Cc1cn(-c2ccc(Cl)c(Cl)c2)nn1 | 207 µM |  |  |  |  |
| C=Cc1cn(-c2ccc(Cl)cc2)nn1 | 243 µM |  |  |  |  |
| OCc1cn(-c2ccc(Cl)cc2)nn1 | > 100 µg/mL |  |  |  |  |
| COc1ccc(-n2cc(C=O)nn2)cc1 | 123 µM |  |  |  |  |
| N#Cc1cccc(-n2cc(CO)nn2)c1 | > 100 µg/mL |  |  |  |  |
| O=Cc1cn(-c2ccc(F)cc2)nn1 | 131 µM |  |  |  |  |
| O=[N+]([O-])c1ccc(-n2cc(CO)nn2)cc1 | > 100 µg/mL |  |  |  |  |
| O=C(N/N=C/c1cn(-c2ccc(Cl)cc2)nn1)c1ccncc1 | 1.8 µM | > 1000 | >1612 | > 1000 | >1612 |
| Cc1ccc(-n2cc(/C=N/NC(=O)c3ccncc3)nn2)cc1 | 4 µM | > 1000 | 94 | 118 (≈ 385 µM) | >800 |
| C=Cc1cn(-c2ccccc2OC)nn1 | > 100 µg/mL |  |  |  |  |
| OCc1cn(-c2ccccc2)nn1 | > 100 µg/mL |  |  |  |  |
| O=C(N/N=C/c1cn(-c2ccccc2Cl)nn1)c1ccncc1 | 3.8 µM | > 1000 | 210 | 263 (≈ 805 µM) | >800 |
| OCc1cn(-c2cc(Cl)ccc2Cl)nn1 | > 100 µg/mL |  |  |  |  |
| O=C(N/N=C/c1cn(-c2ccc(Cl)c(Cl)c2)nn1)c1ccncc1 | 6.9 µM | > 1000 | >400 | > 1000 | >400 |
| O=C(N/N=C/c1cn(-c2ccc(F)cc2)nn1)c1ccncc1 | 4 µM | > 1000 | >800 | > 1000 | >800 |
| FCc1cn(-c2cc(Cl)cc(Cl)c2)nn1 | 406 µM |  |  |  |  |
| NNC(=O)c1ccncc1 [ISONIAZID] | 0.437 µM |  |  |  |  |
| O=Cc1cn(-c2ccc(Cl)cc2)nn1 | 60.2 µM | 97 (≈ 467 µM) | 6 | 71 (≈ 342 µM) | 8 |
| O=Cc1cn(-c2ccc([N+](=O)[O-])cc2)nn1 | 115 µM |  |  |  |  |
